# Screens (PubChem BioAssay)
# An excerpt weighted towards active compounds, which were near 0.77% of everything screened.
# hIAP inh: human IAP inhibition; P09923; purified IAP, CDP-Star luminescence, 30 min; inhibition, % at 10 µM; 330,000 tested, 0.12% active;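 active = inhibition reaching a set limit with compound at 10 µM in the primary screen, cut at about 35% in these data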
# mIAP act: increases mouse intestinal alkaline phosphatase activity; activation factor at 10 µM; AID 2805; muIAP, CDP-Star luminescence, 30 min; stronger effect = higher value; 1 = vehicle-only enzyme signal, 0 = enzyme-free wells; 330,000 tested, 0.24% active;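 active = activation factor of at least 2 at 20 µM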
#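 Assay system: mouse IAP enzyme; reagent: chemiluminescent substrate CDP-Star; dosing: test compounds delivered from DMSO solution; schedule: 30 min at room temperature; measured by: luminescence from enzymatic CDP-Star hydrolysis; controls: DMSO-only wells and no-enzyme negative control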
# bIAP act: increases bovine intestinal alkaline phosphatase activity; 200,000 tested, 0.17% active; activation factor at 20 µM; purified bovine IAP, CDP-star luminescence, 30 min; stronger effect = higher value; fold of DMSO-control signal, blank-subtracted; AID 1016;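 active = activation factor of 2 or more at 20 µM, a signal rise over negative controls twice the positive control's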
# hIAP activ: human IAP activation. purified human IAP, CDP-Star luminescence, 30 min; stronger effect = higher value; 1 = vehicle-only enzyme, 0 = enzyme-free background. P09923. 330,000 tested, 0.16% active. activation factor at 10 µM. AID 2524;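 active = activation factor of the enzyme at least 2-fold when tested at 20 µM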
# mIAP block: blocks mouse intestinal alkaline phosphatase. purified mouse IAP, CDP-Star luminescence, 30 min. inhibition, % at 10 µM. 330,000 tested, 0.2% active. AID 2806;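 active = inhibition of at least 40% at 10 µM in the primary screen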
# bIAP inhibitor: blocks bovine intestinal alkaline phosphatase activity; purified bovine IAP, CDP-star luminescence, 30 min; inhibition, % at 20 µM; 190,000 tested, under 10 active; AID 1019;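 active = over 50% inhibition of intestinal alkaline phosphatase at 20 µM in the single-dose screen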
#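 test system = bovine IAP enzyme | medium = DEA buffer 100 mM, pH 9.8, with MgCl2 1.0 mM, ZnCl2 0.02 mM | detection = luminescence | dosing = single compound dose of 20 µM, 2% DMSO final | incubation = 30 min reaction at room temperature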
# mIAP inh confirm: mouse IAP inhibition confirmation | shares compounds with mIAP block | purified mouse IAP, CDP-Star luminescence, 30 min | inhibition, % at 10 µM | 11,000 tested, 4.7% active | AID 434971;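 active = inhibition of at least 40% at 10 µM in either of the two replicates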
# Hits are given with their value; i = inactive; nt = no result given.
SMILES,hIAP inh,mIAP act,bIAP act,hIAP activ,mIAP block,bIAP inhibitor,mIAP inh confirm
Cc1nc(N)sc1-c1csc(Nc2ccc(S(N)(=O)=O)cc2)n1,i,i,nt,i,67,nt,68
O=C1c2cc(O)c(O)cc2S(=O)(=O)C1c1ccccc1 (centres undefined),i,i,nt,i,51,nt,62
O=C1C[C@@H](c2ccccc2)Oc2cc(O)cc(O)c21,i,i,nt,i,i,nt,nt
CCCc1c(NC(=O)Nc2ccc(F)cc2)cnn1-c1ccc(Cl)cc1,i,3.8,nt,i,i,nt,i
CC(NC(=O)Nc1ccc(Cl)cc1)c1ccc2c(c1)OCO2 (centres undefined),i,2.8,nt,i,i,nt,i
CNC(=O)N(O)C1N(/N=C/c2ccccc2O)C(=S)SC1(C)C (centres undefined),i,i,nt,i,i,nt,nt
COc1ccc(C(=O)OCC(=O)Nc2ncc([N+](=O)[O-])s2)cc1OC,i,i,nt,i,63,nt,76
CCc1ccccc1NS(=O)(=O)c1c(C(=O)N2CCCCCC2)c(C)n(C)c1C,i,i,nt,i,i,nt,nt
O=C(O)c1ccccc1NS(=O)(=O)c1ccc2c3c(cccc13)C(=O)N2,i,i,i,i,i,i,nt
N#CC1=C(N)SC(N)=C(C#N)C1c1ccoc1,i,i,i,i,77,i,76
COc1cccc(NC(=O)NC(C)C2CC3CCC2C3)c1 (centres undefined),i,2.7,i,i,i,i,i
CCOc1ccccc1NC(=O)NCCc1c[nH]c2ccccc12,i,i,nt,i,i,nt,nt
O=C(CN1C(=O)/C(=C/c2ccco2)SC1=S)Nc1ccc(C(=O)O)c(O)c1,i,i,nt,i,67.4,nt,86.5
O=C1C=C(O)c2c(O)cc(O)c(O)c2C1=O,i,i,nt,i,69,nt,55
COc1ccc(C(=O)N/C(=C\c2cccc3ccccc23)C(=O)NCCc2c[nH]c3ccccc23)cc1OC,i,i,i,i,i,i,nt
COCCCNC(=S)Nc1ccccc1C,i,i,i,i,i,i,nt
O=C(/C=C/c1cc(Br)ccc1O)c1ccco1,i,i,nt,i,i,nt,nt
O=C(CSc1nnc(COc2ccccc2Cl)o1)Nc1ccccc1,i,i,nt,i,i,nt,nt
O=C(Nc1cccc(C(F)(F)F)c1)NC1CCCCC1,i,2.5,i,i,i,i,i
NC1=NC(=O)/C(=C\c2ccc(-c3ccc(Cl)cc3)o2)S1,i,i,nt,i,i,nt,nt
O=C(NCCO)Nc1ccc2nc(-c3ccco3)c(-c3ccco3)nc2c1,i,i,i,i,42,i,49
CCOC(=O)/C(O)=C(\C#N)c1nc2ccccc2[nH]1,i,i,i,i,i,i,nt
CN(C(=O)c1ccncc1)c1ccccc1,i,i,nt,i,i,nt,nt
Nc1nc(-c2cccs2)cs1,i,i,i,i,46.0,i,52.3
O=C(CCNS(=O)(=O)c1ccccc1C(F)(F)F)NC1CCCCCC1,i,i,nt,i,i,nt,nt
SMILES,hIAP inh,mIAP act,bIAP act,hIAP activ,mIAP block,bIAP inhibitor,mIAP inh confirm
COc1cccc(CNCC(O)COc2ccc(C(=O)c3ccccc3)cc2)c1 (centres undefined),i,i,nt,i,i,nt,nt
Cc1ccc(/C=C2\SC(=S)N(C3CCS(=O)(=O)C3)C2=O)o1 (centres undefined),i,i,i,i,i,i,nt
O=C(COC(=O)c1ccc(Br)o1)Nc1ncc([N+](=O)[O-])s1,i,i,nt,i,61,nt,59
COc1ccc(S(=O)(=O)Nc2ccc(O)c(Sc3ncn[nH]3)c2)cc1,i,i,i,i,62.9,i,71.8
COc1cc(CNCCN2CCOCC2)ccc1OCc1ccc(Cl)cc1Cl,i,i,i,i,i,i,nt
COc1ccc(-c2csc(Nc3ccc(S(N)(=O)=O)cc3)n2)cc1,i,i,i,i,i,i,nt
Cc1cc(=O)n2[nH]c(-c3ccsc3-n3c(C)ccc3C)cc2n1,i,i,nt,i,49.8,nt,58.9
